Measurements as given in the RNAGym collection of RNA variant scans (doi:10.1002/anie.201605470).

B1: Osa-1-4 twister ribozyme (parent)
chain: CCGCCUAACACUGCCAAUGCCGGUCCCAAGCCCGGAUAAAAGUGGAGGGGGCGG

Variants of: B1
Test: self-cleavage, relative activity (ratio to wild type); higher = more cleavage; co-transcriptional
Procedure, shortened: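 In vitro transcription at 37 °C for 2 h allowed the twister ribozyme to cleave itself as it was made. Its 54-nucleotide Oryza sativa template had been synthesised with 97 % wild-type base and 1 % of each other base at the 48 positions downstream of the cleavage site. A template-switching oligonucleotide was used for reverse transcription, followed by PCR amplification and deep sequencing. Whether reads carried upstream sequence set the cleavage status, and relative activity is the fraction cleaved normalised to wild type.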

In order of rising self-cleavage:
1. CCGCCUAACACUGCCAAUGCCGGGCCCAAGCCCGGAUAAAAGUGCAGGGGGCGG  0.01
2. CCGCCUAACACUGCCAAUGCCGGCCCCAAGCCCGGAUAAAAGUGCAGGGGGCGG  0.02
3. CCGCCUAACACUGCCAAUGCCGGUCCCAAGCCCGGAUAAAAGUGCAGUGGGCGG  0.02
4. CCGCCUAACACUGCCAAUGCCGGUCCCAAGCCCGGAUAAAAGUGCAGGUGGCGG  0.03
5. CCGCCUAACACUGCCAAUGCCGGUCCCAAGCCCGGAUAAAAGUGCAGAGGGCGG  0.03
6. CCGCCUAACACUGCCAAUGCCGGGCCCAAGCCCGGAUAAAAGUUGAGGGGGCGG  0.04
7. CCGCCUAACACUGCCAAUGCCGGACCCAAGCCCGGAUAAAAGUGCAGGGGGCGG  0.04
8. CCGCCUAACACUGCCAAUGCCGGUCCCAAGCCCGGAUAAAAGGGCAGGGGGCGG  0.04
9. CCGCCUAACACUGCCAAUGCCGGUCCCAAGCCCGGAUAAAAGUGCAGGCGGCGG  0.04
10. CCGCCUAACACUGCCAAUGCCGGUCCCAAGCCCGGAUAAAAGUGCAGGAGGCGG  0.04
11. CCGCCUAACACUGCCAAUGCCGGUCCCAAGCCCGGAUAAAAGUGCAGCGGGCGG  0.04
12. CCGCCUAACACUGCCAAUGCCGGUCCCAAGCCCGGAUAAAAGUGCAGGGGCCGG  0.05
13. CCGCCUAACACUGCCAAUGCCGGUCCCAAGCCCGGAUAAAAGUGCAGGGGUCGG  0.05
14. CCGCCUAACACUGCCAAUGCCGGUCCCAAGCCCGGAUAAAAGUGAAGGGGGCCG  0.05
15. CCGCCUAACACUGCCAAUGCCGGUCCCAAGCCCGGAAAAAAGUGCAGGGGGCGG  0.05
16. CCGCCUAACACUGCCAAUGCCGGUCCCAAGCCCGGAUAAAAGUGAACGGGGCGG  0.05
17. CCGCCUAACACUGCCAAUGCCGGUCCCAAGCCCGGAUAAAAGAGCAGGGGGCGG  0.06
18. CCGCCUAACACUGCCAAUGCCGGUCCCAAGCCCGGAUAAAAGCGCAGGGGGCGG  0.06
19. CCGCCUAACACUGCCAAUGCCGGUCCCAAGCCCGGAUAAAAGUGAAUGGGGCGG  0.06
20. CCGCCUAACACUGCCAAUGCCGGUCCCAAGCCCGGAUAAAAGUGAAAGGGGCGG  0.06
21. CCGCCUAACACUGCCAAUGCCGGUCCCAAGCCCGGAUAAAAGUGAAGGGGCCGG  0.06
22. CCGCCUAACACUGCCAAUGCCGGUCCCAAGCCCGGAUAAAAGUGAAGGGCGCGG  0.06
23. CCGCCUAACACUGCCAAUGCCGGUCCCAAGCCCGGAUAAAAGUGAAGGGGGCUG  0.07
24. CCGCCUAACACUGCCAAUGCCGGUCCCAAGCCCGGAGAAAAGUGCAGGGGGCGG  0.07
25. CCGCCUAACACUGCCAAUGCCGGUCCCAAGCCCGGAUAAAAGUUGAGGGGCCGG  0.07
26. CCGCCUAACACUGCCAAUGCCGGUCCCAAGCCCGGAUAAAAGUGAAGGGGUCGG  0.07
27. CCGCCUAACACUGCCAAUGCCGGUCCCAAGCCCGGACAAAAGUGCAGGGGGCGG  0.08
28. CCGCCUAACACUGCCAAUGCCGGUCCCAAGCCCGGAUAAAAGUUGAGGGGGCCG  0.08
29. CCGCCUAACACUGCCAAUGCCGGUCCCAAGCCCGGAUAAAAGUGAAGGGGGCAG  0.09
30. CCGCCUAACACUGCCAAUGCCGGACCCAAGCCCGGAUAAAAGUUGAGGGGGCGG  0.09
31. CCGCCUAACACAGCCAAUGCCGGUCCCAAGCCCGGAUAAAAGUUGAGGGGGCGG  0.11
32. CCGCCUAACACUGCCAAUGCCGGUCCCAAGCCCGGAUAAAAGUGAAGGGGACGG  0.12
33. CCGCCUAACACUGCCAAUGCCGGUCCCAAGCCCGGAUAAAAGUGAAGGGUGCGG  0.13
34. CCGCCUAACACUGCCAAUGCCGGCCCCAAGCCCGGAUAAAAGUUGAGGGGGCGG  0.15
35. CCGCCUAACACGGCCAAUGCCGGUCCCAAGCCCGGAUAAAAGUUGAGGGGGCGG  0.15
36. CCGCCUAACACUGCCAAUGCCGGUCCCAAGCCCGGAUAAAAGUUGAGGGGUCGG  0.19
37. CCGCCUAACACUGCCAAUGCCGGUCCCAAGCCCGGAUAAAAGUGAAGGGAGCGG  0.23
38. CCGCCUAACACUGCCAAUGCCGGUCCCAAGCCCGGAAAAAAGUGAAGGGGGCGG  0.25
39. CCGCCUAACACUGCCAACGCCGGUCCCAAGCCCGGAUAAAAGUGAAGGGGGCGG  0.29
40. CCGCCUAACACUGCCAAUGCCGGUCCCAAGCCCGGAUAAAAGUUGAGGGGGCUG  0.3
41. CCGCCUAACACUGCCAAAGCCGGUCCCAAGCCCGGAUAAAAGUGAAGGGGGCGG  0.43
42. CCGCCUAACACCGCCAAUGCCGGUCCCAAGCCCGGAUAAAAGUUGAGGGGGCGG  0.43
43. CCGCCUAACACUGCCAAGGCCGGUCCCAAGCCCGGAUAAAAGUGAAGGGGGCGG  0.45
44. CCGCCUAACACUGCCAAUGCCGGUCCCAAGCCCGGACAAAAGUGAAGGGGGCGG  0.55
45. CCGCCUAACACUGCCAAUGCCGGUCCCAAGCCCGGAGAAAAGUGAAGGGGGCGG  0.58
46. CCGCCUAACACUGCCAAUGCCGGUCCCAAGCCCGGAUAAAAGUUGAGGGGGCAG  0.75
47. CCGCCUAACACUGCCAAUGCCGGUCCCAAGCCCGGAUAAAAGUUGAGGGGGCGA  0.88
48. CCGCCUAACACUGCCAAUGCCGGUCCCAAGCCCGGAUAAAAGUUGAGGGGGCGU  0.9
49. CCGCCUAACACUGCCAAUGCCGGUCCCAAGCCCGGAUAAAAGUUGAGGGGGCGC  0.92
